Measured values: ChEMBL document CHEMBL4673249, “Anticancer Effects of Honokiol via Mitochondrial Dysfunction Are Strongly Enhanced by the Mitochondria-Targeting Carrier Berberine” (J Med Chem, 2020)
Calls of active or inactive are those of the source. No cut-off for these calls is given here.

What follows are compounds tested on A549 (assay: Antiproliferative activity against human A549 cells assessed as reduction in cell viability after 48 hrs by MTT assay). Conditions: A549, 48 h.
Format: functional, cell-based
Method in brief: (§1)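 Cell lines grown at 37 °C in 5% CO2: A2780, A549, HL7702 and PC3 in RPMI 1640; HT29 in McCoy's 5A; HepG2 and PANC-1 in DMEM; all media with 10% FBS and penicillin/streptomycin. Cells seeded and left overnight, then exposed to compound for 48 h. MTT (5 mg/mL solution) added for 4 h at 37 °C, formazan dissolved in DMSO, absorbance read at 570 nm. IC50 taken from viability; run in triplicate.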

Compared with C=CCc1ccc(OCCCc2c3[n+](cc4c(OC)c(OC)ccc24)CCc2cc4c(cc2-3)OCO4)c(-c2ccc(O)c(CC=C)c2)c1, C=CCc1ccc(OCCCCCCCCc2c3[n+](cc4c(OC)c(OC)ccc24)CCc2cc4c(cc2-3)OCO4)c(-c2ccc(O)c(CC=C)c2)c1 is lower in IC50: > 5 µM for the first, 2.09 µM for the second.

C=CCc1ccc(O)c(-c2ccc(OC)c(CC=C)c2)c1 [METHYLHONOKIOL] and C=CCc1ccc(O)c(-c2ccc(OCCC)c(CC=C)c2)c1 are within 1.5-fold of each other in IC50: 22 µM for the first, 21 µM for the second.

First: COc1ccc2cc3[n+](cc2c1OC)CCc1cc2c(cc1-3)OCO2.[Cl-] [BERBERINE CHLORIDE]
Second: C=CCc1ccc(O)c(-c2ccc(OCCCCCCCCc3c4[n+](cc5c(OC)c(OC)ccc35)CCc3cc5c(cc3-4)OCO5)c(CC=C)c2)c1
The IC50 of the first is higher: > 50 µM for the first, 1.84 µM for the second.

With COc1cccc2c1C(=O)c1c(O)c3c(c(O)c1C2=O)C[C@@](O)(C(=O)CO)C[C@@H]3O[C@H]1C[C@H](N)[C@H](O)[C@H](C)O1 [DOXORUBICIN] the IC50 was 3.08 µM.

Each compound was assayed on HepG2 (assay: Induction of morphological changes in human HepG2 cells assessed as accumulation of cytoplasmic vacuoles at 4 uM after 24 hrs by optical microscopic method). Conditions: not given.
Format: functional, cell-based
Method in brief: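 Cells grown at 37 °C, 5% CO2 in media with 10% FBS and penicillin/streptomycin, then treated with compound. Cytoplasmic vacuoles judged by optical microscopy. Time course at 4 μM, or 10 h exposure across increasing concentrations.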

For C=CCc1ccc(OCCCc2c3[n+](cc4c(OC)c(OC)ccc24)CCc2cc4c(cc2-3)OCO4)c(-c2ccc(O)c(CC=C)c2)c1, the Activity was “Active”.
C=CCc1ccc(OCCCCCCCCc2c3[n+](cc4c(OC)c(OC)ccc24)CCc2cc4c(cc2-3)OCO4)c(-c2ccc(O)c(CC=C)c2)c1 was tested, and the Activity was “Active”.
In the case of C=CCc1ccc(O)c(-c2ccc(OCCCCCCCCc3c4[n+](cc5c(OC)c(OC)ccc35)CCc3cc5c(cc3-4)OCO5)c(CC=C)c2)c1, the Activity is reported as “Active”.

What follows are compounds tested on HT-29 (assay: Antiproliferative activity against human HT29 cells assessed as reduction in cell viability after 48 hrs by MTT assay). Conditions: HT-29, 48 h.
Format: functional, cell-based
Method in brief: as §1

First: C=CCc1ccc(OCCCc2c3[n+](cc4c(OC)c(OC)ccc24)CCc2cc4c(cc2-3)OCO4)c(-c2ccc(O)c(CC=C)c2)c1
Second: C=CCc1ccc(OCCCCCCCCc2c3[n+](cc4c(OC)c(OC)ccc24)CCc2cc4c(cc2-3)OCO4)c(-c2ccc(O)c(CC=C)c2)c1
The IC50 of the first is higher: > 5 µM for the first, 2.54 µM for the second.

C=CCc1ccc(O)c(-c2ccc(OC)c(CC=C)c2)c1 [METHYLHONOKIOL] and C=CCc1ccc(O)c(-c2ccc(OCCC)c(CC=C)c2)c1 are within 1.5-fold of each other in IC50: 21.1 µM for the first, 26.5 µM for the second.

Compared with COc1ccc2cc3[n+](cc2c1OC)CCc1cc2c(cc1-3)OCO2.[Cl-] [BERBERINE CHLORIDE], C=CCc1ccc(O)c(-c2ccc(OCCCCCCCCc3c4[n+](cc5c(OC)c(OC)ccc35)CCc3cc5c(cc3-4)OCO5)c(CC=C)c2)c1 is lower in IC50: > 50 µM for the first, 2.89 µM for the second. The second is the more potent here.

COc1cccc2c1C(=O)c1c(O)c3c(c(O)c1C2=O)C[C@@](O)(C(=O)CO)C[C@@H]3O[C@H]1C[C@H](N)[C@H](O)[C@H](C)O1 [DOXORUBICIN] showed an IC50 of 5.92 µM.

What follows are compounds tested on HepG2 (assay: Synergistic antiproliferative activity against human HepG2 cells assessed as combination index after 48 hrs in presence HN by MTT assay). Conditions: not given.
Format: functional

Compound CCCCCc1c2[n+](cc3c(OC)c(OC)ccc13)CCc1cc3c(cc1-2)OCO3.[I-] has a CI of 0.79.

These compounds were tested on HepG2 (assay: Synergistic antiproliferative activity against human HepG2 cells assessed as combination index at 20 to 80 uM after 48 hrs in presence of 10 to 40 uM HN by MTT assay). Conditions: dose 20-80 µM.
Format: functional

With COc1ccc2cc3[n+](cc2c1OC)CCc1cc2c(cc1-3)OCO2.[Cl-] [BERBERINE CHLORIDE] the CI was >1.

These compounds were tested on PC-3 (assay: Antiproliferative activity against human PC-3 cells assessed as reduction in cell viability after 48 hrs by MTT assay). Conditions: PC-3, 48 h.
Format: functional, cell-based
Method in brief: as §1

C=CCc1ccc(OCCCc2c3[n+](cc4c(OC)c(OC)ccc24)CCc2cc4c(cc2-3)OCO4)c(-c2ccc(O)c(CC=C)c2)c1 and C=CCc1ccc(OCCCCCCCCc2c3[n+](cc4c(OC)c(OC)ccc24)CCc2cc4c(cc2-3)OCO4)c(-c2ccc(O)c(CC=C)c2)c1 are within 1.5-fold of each other in IC50: 2.26 µM for the first, 2 µM for the second.

C=CCc1ccc(O)c(-c2ccc(OC)c(CC=C)c2)c1 [METHYLHONOKIOL] and C=CCc1ccc(O)c(-c2ccc(OCCC)c(CC=C)c2)c1 are within 1.5-fold of each other in IC50: 17.9 µM for the first, 21.1 µM for the second.

Going from COc1ccc2cc3[n+](cc2c1OC)CCc1cc2c(cc1-3)OCO2.[Cl-] [BERBERINE CHLORIDE] to C=CCc1ccc(O)c(-c2ccc(OCCCCCCCCc3c4[n+](cc5c(OC)c(OC)ccc35)CCc3cc5c(cc3-4)OCO5)c(CC=C)c2)c1, the IC50 falls from 31.7 µM to 1.74 µM (18-fold).

In the case of COc1cccc2c1C(=O)c1c(O)c3c(c(O)c1C2=O)C[C@@](O)(C(=O)CO)C[C@@H]3O[C@H]1C[C@H](N)[C@H](O)[C@H](C)O1 [DOXORUBICIN], the IC50 is reported as 0.93 µM.

Each compound was assayed on HepG2 (assay: Antiproliferative activity against human HepG2 cells assessed as reduction in cell viability after 48 hrs by MTT assay). Conditions: HepG2, 48 h.
Format: functional, cell-based
Method in brief: as §1

C=CCc1ccc(O)c(-c2ccc(OCCCCC)c(CC=C)c2)c1 and C=CCc1ccc(O)c(-c2ccc(OCCC)c(CC=C)c2)c1 are within 1.5-fold of each other in IC50: 19.2 µM for the first, 19.1 µM for the second.

Compared with C=CCc1ccc(OCCCc2c3[n+](cc4c(OC)c(OC)ccc24)CCc2cc4c(cc2-3)OCO4)c(-c2ccc(O)c(CC=C)c2)c1, C=CCc1ccc(OCCCCCCCCc2c3[n+](cc4c(OC)c(OC)ccc24)CCc2cc4c(cc2-3)OCO4)c(-c2ccc(O)c(CC=C)c2)c1 is 2.9-fold lower in IC50: 3.71 µM for the first, 1.27 µM for the second. The second is the more potent here.

First: C=CCc1ccc(O)c(-c2ccc(OC)c(CC=C)c2)c1 [METHYLHONOKIOL]
Second: C=CCc1ccc(O)c(-c2ccc(OCCCCCCCCc3c4[n+](cc5c(OC)c(OC)ccc35)CCc3cc5c(cc3-4)OCO5)c(CC=C)c2)c1
The IC50 of the first is 23-fold higher: 17.5 µM for the first, 0.77 µM for the second. The second is the more potent here.

First: COc1ccc2cc3[n+](cc2c1OC)CCc1cc2c(cc1-3)OCO2.[Cl-] [BERBERINE CHLORIDE]
Second: CCCCCc1c2[n+](cc3c(OC)c(OC)ccc13)CCc1cc3c(cc1-2)OCO3.[I-]
The IC50 of the first is higher: > 50 µM for the first, 29.3 µM for the second.

With COc1cccc2c1C(=O)c1c(O)c3c(c(O)c1C2=O)C[C@@](O)(C(=O)CO)C[C@@H]3O[C@H]1C[C@H](N)[C@H](O)[C@H](C)O1 [DOXORUBICIN] the IC50 was 0.67 µM.

The compounds below were run on A2780 (assay: Antiproliferative activity against human A2780 cells assessed as reduction in cell viability after 48 hrs by MTT assay). Conditions: A2780, 48 h.
Format: functional, cell-based
Method in brief: as §1

Compared with C=CCc1ccc(OCCCc2c3[n+](cc4c(OC)c(OC)ccc24)CCc2cc4c(cc2-3)OCO4)c(-c2ccc(O)c(CC=C)c2)c1, C=CCc1ccc(OCCCCCCCCc2c3[n+](cc4c(OC)c(OC)ccc24)CCc2cc4c(cc2-3)OCO4)c(-c2ccc(O)c(CC=C)c2)c1 is 1.5-fold lower in IC50: 3.03 µM for the first, 1.97 µM for the second. The second is the more potent here.

C=CCc1ccc(O)c(-c2ccc(OC)c(CC=C)c2)c1 [METHYLHONOKIOL] and C=CCc1ccc(O)c(-c2ccc(OCCC)c(CC=C)c2)c1 are the same in IC50: 14.7 µM for the first, 14.7 µM for the second.

Going from COc1ccc2cc3[n+](cc2c1OC)CCc1cc2c(cc1-3)OCO2.[Cl-] [BERBERINE CHLORIDE] to C=CCc1ccc(O)c(-c2ccc(OCCCCCCCCc3c4[n+](cc5c(OC)c(OC)ccc35)CCc3cc5c(cc3-4)OCO5)c(CC=C)c2)c1, the IC50 falls from > 50 µM to 1.52 µM.

COc1cccc2c1C(=O)c1c(O)c3c(c(O)c1C2=O)C[C@@](O)(C(=O)CO)C[C@@H]3O[C@H]1C[C@H](N)[C@H](O)[C@H](C)O1 [DOXORUBICIN] showed an IC50 of 0.71 µM.

What follows are compounds tested on HepG2 (assay: Induction of morphological changes in human HepG2 cells assessed as accumulation of cytoplasmic vacuoles at 40 uM after 24 hrs by optical microscopic method). Conditions: not given.
Format: functional, cell-based

In the case of COc1ccc2cc3[n+](cc2c1OC)CCc1cc2c(cc1-3)OCO2.[Cl-] [BERBERINE CHLORIDE], the Activity is reported as “inactive”.
CCCCCc1c2[n+](cc3c(OC)c(OC)ccc13)CCc1cc3c(cc1-2)OCO3.[I-] was tested, and the Activity was “Active”.

What follows are compounds tested on HepG2 (assay: Synergistic antiproliferative activity against human HepG2 cells assessed as combination index after 48 hrs in presence BBR by MTT assay). Conditions: not given.
Format: functional

C=CCc1ccc(O)c(-c2ccc(OCCCCC)c(CC=C)c2)c1 was tested, and the CI was 0.79.

What follows are compounds tested on L02 (assay: Antiproliferative activity against human L02 cells assessed as reduction in cell viability after 48 hrs by MTT assay). Conditions: L02, 48 h.
Format: cell-based
Method in brief: as §1

C=CCc1ccc(OCCCc2c3[n+](cc4c(OC)c(OC)ccc24)CCc2cc4c(cc2-3)OCO4)c(-c2ccc(O)c(CC=C)c2)c1 and C=CCc1ccc(OCCCCCCCCc2c3[n+](cc4c(OC)c(OC)ccc24)CCc2cc4c(cc2-3)OCO4)c(-c2ccc(O)c(CC=C)c2)c1 are within 1.5-fold of each other in IC50: 5.21 µM for the first, 5.77 µM for the second.

C=CCc1ccc(O)c(-c2ccc(OC)c(CC=C)c2)c1 [METHYLHONOKIOL] and C=CCc1ccc(O)c(-c2ccc(OCCC)c(CC=C)c2)c1 are within 1.5-fold of each other in IC50: 23.9 µM for the first, 27.8 µM for the second.

First: COc1ccc2cc3[n+](cc2c1OC)CCc1cc2c(cc1-3)OCO2.[Cl-] [BERBERINE CHLORIDE]
Second: C=CCc1ccc(O)c(-c2ccc(OCCCCCCCCc3c4[n+](cc5c(OC)c(OC)ccc35)CCc3cc5c(cc3-4)OCO5)c(CC=C)c2)c1
The IC50 of the first is higher: > 50 µM for the first, 4.82 µM for the second.

Work on COc1cccc2c1C(=O)c1c(O)c3c(c(O)c1C2=O)C[C@@](O)(C(=O)CO)C[C@@H]3O[C@H]1C[C@H](N)[C@H](O)[C@H](C)O1 [DOXORUBICIN] yielded an IC50 of 2.24 µM.

What follows are compounds tested on PANC-1 (assay: Antiproliferative activity against human PANC1 cells assessed as reduction in cell viability after 48 hrs by MTT assay). Conditions: PANC-1, 48 h.
Format: functional, cell-based
Method in brief: as §1

Compared with C=CCc1ccc(OCCCc2c3[n+](cc4c(OC)c(OC)ccc24)CCc2cc4c(cc2-3)OCO4)c(-c2ccc(O)c(CC=C)c2)c1, C=CCc1ccc(OCCCCCCCCc2c3[n+](cc4c(OC)c(OC)ccc24)CCc2cc4c(cc2-3)OCO4)c(-c2ccc(O)c(CC=C)c2)c1 is lower in IC50: > 5 µM for the first, 2.48 µM for the second.

C=CCc1ccc(O)c(-c2ccc(OC)c(CC=C)c2)c1 [METHYLHONOKIOL] and C=CCc1ccc(O)c(-c2ccc(OCCC)c(CC=C)c2)c1 are within 1.5-fold of each other in IC50: 16.7 µM for the first, 17.8 µM for the second.

First: COc1ccc2cc3[n+](cc2c1OC)CCc1cc2c(cc1-3)OCO2.[Cl-] [BERBERINE CHLORIDE]
Second: C=CCc1ccc(O)c(-c2ccc(OCCCCCCCCc3c4[n+](cc5c(OC)c(OC)ccc35)CCc3cc5c(cc3-4)OCO5)c(CC=C)c2)c1
The IC50 of the first is higher: > 50 µM for the first, 2.09 µM for the second. The second is the more potent here.

Work on COc1cccc2c1C(=O)c1c(O)c3c(c(O)c1C2=O)C[C@@](O)(C(=O)CO)C[C@@H]3O[C@H]1C[C@H](N)[C@H](O)[C@H](C)O1 [DOXORUBICIN] yielded an IC50 of 1.73 µM.
